pIC50: −log10 of the molar value.
What was measured:
[1] = biological target: T1, Hepatic triacylglycerol lipase (Homo sapiens, UniProt P11150); experiment: Inhibition of human hepatic lipase expressed in African green monkey COS7 cells using PED-A1 as substrate incubated for 20 mins and measured every 20 secs for 10 mins by FRET assay; type: cell-based
T1 sequence (P11150 whole entry): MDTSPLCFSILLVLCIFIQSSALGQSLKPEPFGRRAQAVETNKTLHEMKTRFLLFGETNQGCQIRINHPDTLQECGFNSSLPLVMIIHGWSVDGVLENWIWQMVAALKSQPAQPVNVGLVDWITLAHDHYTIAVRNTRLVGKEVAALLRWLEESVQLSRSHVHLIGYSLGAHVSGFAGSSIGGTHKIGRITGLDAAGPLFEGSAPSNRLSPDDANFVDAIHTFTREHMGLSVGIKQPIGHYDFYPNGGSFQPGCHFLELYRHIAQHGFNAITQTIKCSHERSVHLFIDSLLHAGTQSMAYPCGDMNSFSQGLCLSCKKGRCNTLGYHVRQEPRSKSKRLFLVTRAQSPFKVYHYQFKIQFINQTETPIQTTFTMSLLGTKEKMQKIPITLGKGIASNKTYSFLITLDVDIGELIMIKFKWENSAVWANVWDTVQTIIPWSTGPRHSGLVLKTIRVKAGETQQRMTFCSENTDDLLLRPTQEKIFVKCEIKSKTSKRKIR
Outline: (§1)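 IC50s were calculated from mean inhibition values of duplicate determinations.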

[2] = biological target: T2, Endothelial lipase (Mus musculus, UniProt Q9WVG5); experiment: Inhibition of mouse endothelial lipase expressed in HEK293F cells using D31-POPC-HDL as substrate incubated for 2 hrs in presence of mouse plasma by LC/MS analysis
T2 sequence (Q9WVG5 whole entry): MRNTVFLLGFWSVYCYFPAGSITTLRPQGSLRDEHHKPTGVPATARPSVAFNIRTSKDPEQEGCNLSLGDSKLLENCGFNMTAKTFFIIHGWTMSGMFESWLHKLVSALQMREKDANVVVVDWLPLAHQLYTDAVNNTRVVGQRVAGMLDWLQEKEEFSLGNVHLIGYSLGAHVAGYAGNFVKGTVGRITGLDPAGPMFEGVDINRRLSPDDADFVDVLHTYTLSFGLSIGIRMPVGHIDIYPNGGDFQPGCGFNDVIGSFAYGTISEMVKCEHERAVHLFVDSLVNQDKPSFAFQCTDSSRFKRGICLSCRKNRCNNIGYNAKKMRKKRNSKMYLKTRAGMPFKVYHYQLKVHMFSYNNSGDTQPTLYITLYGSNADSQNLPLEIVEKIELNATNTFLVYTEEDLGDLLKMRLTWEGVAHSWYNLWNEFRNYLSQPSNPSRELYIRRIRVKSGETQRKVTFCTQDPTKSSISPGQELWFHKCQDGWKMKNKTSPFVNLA
Outline: (§2)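 IC50 values were derived from the means of duplicate inhibition measurements.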

[3] = species: Homo sapiens; experiment: Selectivity index, ratio of IC50 for inhibition of human hepatic lipase expressed in African green monkey COS7 cells to IC50 for inhibition of human endothelial lipase derived from human HT1080 cell conditioned media; type: cell-based
[4] = biological target: T3, Endothelial lipase (Homo sapiens, UniProt Q9Y5X9); experiment: Inhibition of human endothelial lipase using D31-POPC-HDL as substrate incubated for 2 hrs in presence of human serum by LC/MS analysis; outline: as §2
T3 sequence (Q9Y5X9 whole entry): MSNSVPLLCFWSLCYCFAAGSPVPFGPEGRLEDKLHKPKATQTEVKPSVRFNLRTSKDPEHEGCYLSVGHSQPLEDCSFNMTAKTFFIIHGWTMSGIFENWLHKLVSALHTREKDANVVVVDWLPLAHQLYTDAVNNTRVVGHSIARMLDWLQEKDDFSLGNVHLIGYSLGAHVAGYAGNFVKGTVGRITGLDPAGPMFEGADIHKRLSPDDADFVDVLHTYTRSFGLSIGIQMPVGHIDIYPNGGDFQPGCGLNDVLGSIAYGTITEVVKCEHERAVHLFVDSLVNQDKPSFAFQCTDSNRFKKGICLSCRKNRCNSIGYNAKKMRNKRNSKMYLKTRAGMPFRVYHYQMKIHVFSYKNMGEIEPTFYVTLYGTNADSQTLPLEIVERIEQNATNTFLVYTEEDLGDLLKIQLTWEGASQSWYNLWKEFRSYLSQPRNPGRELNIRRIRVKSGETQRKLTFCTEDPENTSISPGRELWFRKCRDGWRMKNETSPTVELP

[5] = biological target: T3, Endothelial lipase; experiment: Inhibition of human endothelial lipase derived from human HT1080 cell conditioned media using PED-A1 as substrate incubated for 20 mins and measured every 20 secs for 10 mins by FRET assay; outline: as §1
[6] = Cmax in Balb/c mouse at 10 mg/kg, po; type: ADME, organism-based; design: dose 10 mg/kg, route oral; conditions: in vivo
Outline: (§3)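 Oral PK in fasted male balb/c mice. Dosing vehicle was ethanol/PEG 400/water (10:60:30).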

[7] = Plasma concentration in Balb/c mouse at 10 mg/kg, po measured after 7 hrs; type: ADME, organism-based; outline: as §3
[8] = Plasma concentration in Balb/c mouse at 10 mg/kg, po measured after 24 hrs; type: ADME, organism-based; outline: as §3
[9] = Tmax in Balb/c mouse at 10 mg/kg, po; type: ADME, organism-based; conditions: in vivo; outline: as §3
[10] = Total AUC in Balb/c mouse at 10 mg/kg, po measured after 24 hrs; type: ADME, organism-based; design: dose 10 mg/kg, time AUCmax, route oral; conditions: in vivo; outline: as §3
[11] = Metabolic stability in Balb/c mouse liver microsomes assessed as parent compound remaining at 0.5 uM measured after 10 mins; type: ADME, Microsome; conditions: read-out: Stability
Outline: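 Test compound at 0.5 μM was incubated for 10 min with mouse liver microsomes. The read-out is the percentage of parent remaining.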

[12] = Permeability of compound at pH 5.5 by PAMPA; type: ADME; conditions: read-out: permeability
Outline: (§4)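 Permeability was measured by parallel artificial membrane permeability assay (PAMPA) at pH 5.5 and pH 7.4. Values are reported in nm/s.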

[13] = Permeability of compound at pH 7.4 by PAMPA; type: ADME; conditions: read-out: permeability; outline: as §4

Structure (SMILES) | pIC50 [1] | pIC50 [2] | Ratio IC50 [3] | pIC50 [4] | pIC50 [5] | Cmax [6] [nM] | concentration at 7 h [7] [nM] | concentration at 24 h [8] [nM] | Tmax [9] [h] | AUC at 24 h [10] [µM·h] | remaining at 10 min, 0.5 µM [11] [%] | Papp [12] [×10⁻⁶ cm/s] | Papp [13] [×10⁻⁶ cm/s]
O=C(CNC(=O)C(c1nc2ccc(-c3ccc(F)nc3)cc2s1)S(=O)(=O)CCC(F)(F)F)NC1CC1 (configuration not stated) | 7.10 | 6.22 | 2.7 | 6.18 | – | – | – | – | – | – | – | – | –
O=C(CNC(=O)C(c1nc2ccc(-c3ccc(F)nc3)cc2s1)S(=O)(=O)Cc1ccccc1)NC1CC1 (configuration not stated) | 8.15 | 7.03 | 0.3 | 7.19 | 7.60 | – | – | – | – | – | – | – | –
CS(=O)(=O)C(C(=O)NCCS(N)(=O)=O)c1nc2ccc(-c3cnn(CCN4CCOCC4)c3)cc2s1 (configuration not stated) | – | 6.72 | – | – | 8.00 | 15 | 4 | 1 | 3 | 0.1 | 74 | – | –
CS(=O)(=O)C(C(=O)NCCS(N)(=O)=O)c1nc2ccc(-c3ccccc3)cc2s1 (configuration not stated) | 7.82 | 6.68 to 7.00 | – | – | 8.00 | 3500 | 430 | 130 | 0.5 | 14 | 91 | 36.5 | 36.8
CS(=O)(=O)C(C(=O)NCCS(N)(=O)=O)c1nc2ccc(-c3ccc(F)nc3)cc2s1 (configuration not stated) | 5.36 | 6.70 | – | – | 8.30 | 30 | 1 | – | – | 0.05 | 96 | 1.7 | 7.8

From ChEMBL document CHEMBL4387752, “Identification of substituted benzothiazole sulfones as potent and selective inhibitors of endothelial lipase” (Bioorg Med Chem Lett, 2019)
